Laboratory results published in ChEMBL document CHEMBL1124476, “1-(2-aminoethyl)-6-aryl-4H- [1,2,4]triazolo[4,3-a][1,4]benzodiazepines with diuretic and natriuretic activity” (J Med Chem, 1989).

Legend:
Rattus norvegicus [1] = species: Rattus norvegicus; test: […]; assay type: ADME, organism-based, Urine; design: dose 10 mg/kg, route oral; conditions: in vivo, po, 10 mg/kg
In short: (§1)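 Male Sprague-Dawley rats, about 160 g, fasted 24 h and water withheld 1 1/2 h beforehand; food and water withheld during the test. Dosing by gavage with 25 mL/kg 0.9% saline containing 0.5% (carboxymethyl)cellulose, agent dissolved or suspended. Three cages of two rats each per dose, held in metabolism cages. Urine collected over 5 h. Volume given in mL, Na+ in mequiv. Significance versus control at P < 0.05.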

Rattus norvegicus [2] = species: Rattus norvegicus; test: […]; assay type: ADME, organism-based, Urine; design: dose 100 mg/kg, route oral; conditions: in vivo, po, 100 mg/kg; in short: as §1
Rattus norvegicus [3] = species: Rattus norvegicus; test: […]; assay type: ADME, organism-based, Urine; design: dose 3 mg/kg, route oral; conditions: in vivo, po, 3 mg/kg; in short: as §1
Rattus norvegicus [4] = species: Rattus norvegicus; test: […]; assay type: ADME, organism-based, Urine; design: dose 0.3 mg/kg, route oral; conditions: in vivo, po, 0.3 mg/kg
In short: (§2)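 Dose-response test in male Sprague-Dawley rats of about 160 g, fasted 24 h, with water withheld 1½ h before and during the test. Each rat got a single gavage of 25 mL/kg 0.9% saline with 0.5% carboxymethylcellulose carrying the agent (0.3–100 mg/kg range). Rats were housed two per metabolism cage, and urine was collected for 5 h. Mean urine volume (mL) was compared with controls (P < 0.05).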

Rattus norvegicus [5] = species: Rattus norvegicus; test: […]; assay type: ADME, organism-based, Urine; design: dose 1 mg/kg, route oral; conditions: in vivo, po, 1 mg/kg; in short: as §2
Rattus norvegicus [6] = test: Mean excretion of potassium in conscious rats at a dose of 10 mg/kg given orally; assay type: ADME, organism-based; design: dose 10 mg/kg, route oral; conditions: in vivo, po
In short: (§3)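 Secondary dose-response in male Sprague-Dawley rats (~160 g), fasted and hydrated as in the primary screen. Oral gavage at 0.3-100 mg/kg in 25 mL/kg saline/0.5% CMC, three cages of two rats per dose. Urine collected 5 h; Na, K, Cl, HCO3 measured. Values are mean excretion (mequiv), compared with controls at P < 0.05.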

Rattus norvegicus [7] = test: Mean excretion of potassium in conscious rats at a dose of 100 mg/kg given orally; assay type: ADME, organism-based; design: dose 100 mg/kg, route oral; conditions: in vivo, po; in short: as §3
Rattus norvegicus [8] = test: Mean excretion of potassium in conscious rats at a dose of 3.0 mg/kg given orally; assay type: ADME, organism-based; design: dose 3 mg/kg, route oral; conditions: in vivo, po; in short: as §3
Rattus norvegicus [9] = test: Mean excretion of potassium in conscious rats at a dose of 30 mg/kg given orally; assay type: ADME, organism-based; design: dose 30 mg/kg, route oral; conditions: in vivo, po; in short: as §3
Rattus norvegicus [10] = test: Mean excretion of sodium in conscious rats at a dose of 0.3 mg/kg given orally; assay type: ADME, organism-based; design: dose 0.3 mg/kg, route oral; conditions: in vivo, po; in short: as §1
Rattus norvegicus [11] = test: Mean excretion of […] in conscious rats at a dose of 1.0 mg/kg given orally; assay type: ADME, organism-based; design: dose 1 mg/kg, route oral; conditions: in vivo, po; in short: as §1
Rattus norvegicus [12] = test: Mean excretion of sodium in conscious rats at a dose of 10 mg/kg given orally; assay type: ADME, organism-based; design: dose 10 mg/kg, route oral; conditions: in vivo, po; in short: as §1
Rattus norvegicus [13] = test: Mean excretion of sodium in conscious rats at a dose of 100 mg/kg given orally; assay type: ADME, organism-based; design: dose 100 mg/kg, route oral; conditions: in vivo, po; in short: as §1
Rattus norvegicus [14] = test: Mean excretion of sodium in conscious rats at a dose of 3.0 mg/kg given orally; assay type: ADME, organism-based; design: dose 3 mg/kg, route oral; conditions: in vivo, po; in short: as §1
Rattus norvegicus [15] = test: Mean excretion of sodium in conscious rats at a dose of 30 mg/kg given orally; assay type: ADME, organism-based; design: dose 30 mg/kg, route oral; conditions: in vivo, po; in short: as §1
Rattus norvegicus [16] = test: Mean excretion of chloride in conscious rats at a dose of 1.0 mg/kg given orally; assay type: ADME, organism-based; design: dose 1 mg/kg, route oral; conditions: in vivo, po; in short: as §3
Rattus norvegicus [17] = test: Mean excretion of chloride in conscious rats at a dose of 10 mg/kg given orally; assay type: ADME, organism-based; design: dose 10 mg/kg, route oral; conditions: in vivo, po; in short: as §3
Rattus norvegicus [18] = test: Mean excretion of chloride in conscious rats at a dose of 100 mg/kg given orally; assay type: ADME, organism-based; design: dose 100 mg/kg, route oral; conditions: in vivo, po; in short: as §3
Rattus norvegicus [19] = test: Mean excretion of chloride in conscious rats at a dose of 30 mg/kg given orally; assay type: ADME, organism-based; design: dose 30 mg/kg, route oral; conditions: in vivo, po; in short: as §3
Rattus norvegicus [20] = test: Mean excretion of chloride in conscious rats at a dose of 3.0 mg/kg given orally; assay type: ADME, organism-based; design: dose 3 mg/kg, route oral; conditions: in vivo, po; in short: as §3
Rattus norvegicus [21] = test: Mean excretion of Cl- in conscious rats at a dose of 0.3 mg/kg given orally; assay type: ADME, organism-based, Urine; design: dose 0.3 mg/kg, route oral; conditions: in vivo, po; in short: as §2
Rattus norvegicus [22] = test: Mean excretion of potassium in conscious rats at a dose of 1.0 mg/kg given orally; assay type: ADME, organism-based; design: dose 1 mg/kg, route oral; conditions: in vivo, po; in short: as §3
Rattus norvegicus [23] = test: Mean excretion of potassium in conscious rats at a dose of 0.3 mg/kg given orally; assay type: ADME, organism-based; design: dose 0.3 mg/kg, route oral; conditions: in vivo, po; in short: as §3
[24] = Diuretic activity at 40 mg/kg (screening dose-84.7 umol/kg) in […] in a two stage experiment; T/C1.2 = urine vol of treated rats / urine vol of control rats; assay type: functional
In short: (§4)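 40 mg/kg given by gavage in 25 mL/kg 0.9% saline with 0.5% (carboxymethyl)cellulose. Four rats per agent, two per metabolism cage; 20 controls; 5 h urine. T/C = treated/control urine volume. Stage-1 T/C of 1.66 or more leads to stage 2; product T/C1·T/C2 of 3.34 or more counts as active.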

[25] = Diuretic activity at 40 mg/kg (screening dose-84.7 umol/kg) in […] in a one stage experiment; T/C = urine vol of treated rats / urine vol of control rats; assay type: functional; in short: as §4
Rattus norvegicus [26] = species: Rattus norvegicus; test: […]; assay type: ADME, organism-based, Urine; design: dose 30 mg/kg, route oral; conditions: in vivo, po, 30 mg/kg; in short: as §1
[27] = Diuretic activity at 40 mg/kg (screening dose-84 umol/kg) in male […] in a two stage experiment; T/C1.2 = urine vol of treated rats / urine vol of control rats; assay type: functional; in short: as §4
[28] = Diuretic activity at 40 mg/kg (screening dose-84 umol/kg) in male […] in a one stage experiment; T/C = urine vol of treated rats / urine vol of control rats; assay type: functional; in short: as §4
[29] = Diuretic activity at 40 mg/kg (screening dose-90.5 umol/kg) in […] in a one stage experiment; T/C = urine vol of treated rats / urine vol of control rats; assay type: functional; in short: as §4
[30] = Diuretic activity at 40 mg/kg (screening dose-90.5 uM/Kg) in […] in a two stage experiment; T/C1.2 = urine vol of treated rats / urine vol of control rats; assay type: functional; in short: as §4

Compound	Mean urine volume (Rattus norvegicus [1])	Mean urine volume (Rattus norvegicus [2])	Mean urine volume (Rattus norvegicus [3])	Mean urine volume (Rattus norvegicus [4])	Mean urine volume (Rattus norvegicus [5])	Mean excretion of K+ (Rattus norvegicus [6])	Mean excretion of K+ (Rattus norvegicus [7])	Mean excretion of K+ (Rattus norvegicus [8])	Mean excretion of K+ (Rattus norvegicus [9])	Mean excretion of Na+ (Rattus norvegicus [10])	Mean excretion of Na+ (Rattus norvegicus [11])	Mean excretion of Na+ (Rattus norvegicus [12])	Mean excretion of Na+ (Rattus norvegicus [13])	Mean excretion of Na+ (Rattus norvegicus [14])	Mean excretion of Na+ (Rattus norvegicus [15])	Mean excretion of Cl- (Rattus norvegicus [16])	Mean excretion of Cl- (Rattus norvegicus [17])	Mean excretion of Cl- (Rattus norvegicus [18])	Mean excretion of Cl- (Rattus norvegicus [19])	Mean excretion of Cl- (Rattus norvegicus [20])	further results
COc1ccc(C(CN(C)C)c2nnc3n2-c2ccc(Cl)cc2C(c2ccccc2)=NC3)cc1 (stereo not drawn)	5.74 mL	12.25 mL	4.98 mL	4.13 mL	4.81 mL	0.19 m equiv	0.26 m equiv	0.23 m equiv	0.18 m equiv	0.67 m equiv	0.66 m equiv	0.93 m equiv	1.91 m equiv	0.68 m equiv	1.58 m equiv	0.71 m equiv	0.93 m equiv	1.65 m equiv	1.55 m equiv	0.75 m equiv	Mean excretion of Cl- (Rattus norvegicus [21]): 0.71 m equiv; Mean excretion of K+ (Rattus norvegicus [22]): 0.25 m equiv; Mean excretion of K+ (Rattus norvegicus [23]): 0.23 m equiv; T/C 1.2 [24]: 5.57; T/C 1 [25]: 2.77; Mean urine volume (Rattus norvegicus [26]): 10.47 mL
CN(C)CC(c1ccccc1)c1nnc2n1-c1ccc(Cl)cc1C(c1ccccc1Cl)=NC2 (stereo not drawn)																					T/C 1.2 [27]: 2.66; T/C 1 [28]: 1.87
CN(C)CC(c1ccccc1)c1nnc2n1-c1ccccc1C(c1ccccc1Cl)=NC2 (stereo not drawn)																					T/C 1 [29]: 1.62
COc1cccc(C(CN(C)C)c2nnc3n2-c2ccc(Cl)cc2C(c2ccccc2)=NC3)c1 (stereo not drawn)	5.99 mL	12.03 mL	4.29 mL	3.37 mL	3.74 mL	0.17 m equiv	0.3 m equiv	0.17 m equiv	0.24 m equiv	0.52 m equiv	0.64 m equiv	1.13 m equiv	1.76 m equiv	0.79 m equiv	1.99 m equiv	0.72 m equiv	1.11 m equiv	1.8 m equiv	1.99 m equiv	0.78 m equiv	Mean excretion of Cl- (Rattus norvegicus [21]): 0.59 m equiv; Mean excretion of K+ (Rattus norvegicus [22]): 0.21 m equiv; Mean excretion of K+ (Rattus norvegicus [23]): 0.22 m equiv; T/C 1.2 [30]: 7.31; T/C 1 [25]: 3.18; Mean urine volume (Rattus norvegicus [26]): 12.21 mL
COc1ccccc1C(CN(C)C)c1nnc2n1-c1ccc(Cl)cc1C(c1ccccc1)=NC2 (stereo not drawn)	4.92 mL	4.56 mL	5.38 mL	4.8 mL	5.08 mL	0.22 m equiv	0.26 m equiv	0.24 m equiv	0.23 m equiv	0.63 m equiv	0.6 m equiv	0.72 m equiv	0.6 m equiv	0.68 m equiv	0.61 m equiv	0.69 m equiv	0.71 m equiv	0.69 m equiv	0.76 m equiv	0.8 m equiv	Mean excretion of Cl- (Rattus norvegicus [21]): 0.69 m equiv; Mean excretion of K+ (Rattus norvegicus [22]): 0.23 m equiv; Mean excretion of K+ (Rattus norvegicus [23]): 0.17 m equiv; T/C 1.2 [24]: 5.03; T/C 1 [25]: 2.69; Mean urine volume (Rattus norvegicus [26]): 5.19 mL
CN(C)CC(c1cccc(Cl)c1)c1nnc2n1-c1ccc(Cl)cc1C(c1ccccc1)=NC2 (stereo not drawn)																					T/C 1.2 [27]: 3.2; T/C 1 [28]: 1.86
